Only a selection was taken, and hits are over-represented in it overall.
PolyA inh: polyadenylation inhibitors in yeast reporter cells, primary screen, luminescence, S. cerevisiae; S. cerevisiae SKY197-pL101 polyadenylation reporter, beta-gal luminescence; efflux-impaired pdr1/pdr3 knockout yeast; score 100 = 6 SD above DMSO; activity score, % at 12 µM; 0.02% of 300,000 active; AID 1875, 2009;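 active = lowest replicate activity score at least 50, where 100 means six control SD above control mean; inconclusive = lowest score under 50 but half or more replicates reach 50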;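 also: yeast exposed to compound for 9 h at 30 °C; higher score means more reporter readthrough which indicates perturbed polyadenylation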
T cruzi repl: inhibitors of intracellular T. cruzi growth, primary screen, luminescence, NIH3T3 host cells; T. cruzi beta-gal in NIH3T3, 90 h; inhibition, % (no concentration beside the values); 1.4% of 300,000 active; AID 1885, 2009;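 active = mean inhibition across valid replicates above about 55%, limit read from the data; inconclusive = mean below that limit but half or more replicates reach it; inactive = mean below it, under half of replicates reach it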;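 also: signal also drops with host cell toxicity which is not excluded here; higher percent means less beta-gal luminescence so fewer parasites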
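System – NIH/3T3 host cells with β-galactosidase reporter T. cruzi · Doses – single 50 nL compound addition per well in DMSO · Reagent – 5000 T. cruzi trypomastigotes/well · Medium – Low-serum DMEM with 2% FBS · Timing – ≥90 h infection period, 3 h prior cell attachment · Evaluation – parasite load inhibition, % · Technique – GalScreen luminescence, 60 min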
L major viab: Leishmania major promastigote growth inhibition, primary screen; Leishmania major promastigotes, resazurin fluorescence viability; inhibition, % at 10 µM; 9% of 200,000 active; in the data active = inhibition above about 50%;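 also: promastigotes grown with compound for 44 hours at 28 °C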
NALP3 yeast inh: NALP3 inflammasome inhibitors in reconstituted yeast, primary screen, luminescence, uHTS; Yeast reconstituted NLRP3/ASC/caspase-1, beta-gal luminescence, 24 h; inhibition, % at 10 µM; 0.39% of 330,000 active; AID 2825, 2010;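 active = inhibition of 50% or more; inactive = inhibition below 50%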
NALP1 yeast inh: NALP1 inflammasome inhibitors in reconstituted yeast, colorimetric, S. cerevisiae, triplicate retest; S. cerevisiae NALP1/ASC/caspase-1 growth, X-gal OD620, 72 h; inhibition, % at 10 µM; 0.61% of 280,000 active; AID 2071, 2009; in the data active = inhibition mostly above about 24%, no sharp cut-off; inactive = mostly below about 32%
Calb FLC: C. albicans growth inhibition with fluconazole, primary screen, CaCi-2 strain, Alamar Blue fluorescence. C. albicans CaCi-2 (fluconazole-resistant clinical isolate) + fluconazole, 48 h. growth inhibition, % (no concentration beside the values). 0.57% of 300,000 active. AID 1979, 2009;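 active = growth inhibition above about 58% in most replicates, limit read from the data, passing the limit was not always enough; inconclusive = exactly half the replicates above a set limit; inactive = most replicates below a set limit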;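 also: all wells also contain fluconazole at 8 µg/ml as a sub-toxic cotreatment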
Large screens that a line does not name were inactive.

CCCC(CCC)C(=O)NC1CCN(Cc2ccccc2)CC1	L major viab 88
Nn1c(-c2ccc(O)cc2)nnc1-c1ccc(O)cc1	T cruzi repl inconclusive (no result: L major viab, NALP1 yeast inh)
O=C(N/C(=C\c1ccccc1)C(=O)N1CCOCC1)c1cccc(Br)c1	none (no result: L major viab)
Cc1c(C(=O)N2CCN(C3CCS(=O)(=O)C3)CC2)oc2c(F)cccc12 (configuration not stated)	none (no result: PolyA inh, T cruzi repl, L major viab, NALP1 yeast inh, Calb FLC)
COc1cc(C)nc(OCCNS(=O)(=O)c2cc(C)ccc2C)n1	none
Cc1ccc(NC(=S)Nc2ccccn2)cc1C	none (no result: L major viab)
Cc1ccccc1NC(=O)c1ccc([N+](=O)[O-])o1	L major viab 69
COc1ccc(-c2c(C)[nH]n3c(=O)c(Cc4ccccc4)c(C)nc23)cc1	L major viab 81.0
Cc1nn(-c2ccccc2)c(N2CCCC2)c1/C=N/NC(=S)Nc1ccccc1C(F)(F)F	L major viab 99
Cc1cccc2c1NC(C)CC2C (configuration not stated)	T cruzi repl 59 (no result: Calb FLC)
Cc1ccc(S(=O)(=O)N2CCC(C(N)=O)CC2)cc1[N+](=O)[O-]	none (no result: L major viab)
CC(C)CN(C(=O)c1nn(C)c(=O)c2ccccc12)c1nc2ccccc2s1	L major viab 52
O=c1[nH]c(NCc2ccccc2)nc2c1CCC2	none
Cc1nc(Nc2ccncc2)c2oc3ccccc3c2n1	T cruzi repl 73
CC(=O)Nc1ccc(S(=O)(=O)N2c3ccccc3C(C)=CC2(C)C)cc1	L major viab 100
CCOC(=O)c1cc2c(ccn2C)n1CC(=O)N1CCCC(C)C1 (configuration not stated)	none
CC1(C)CC(=O)C2=C(C1)OC(N)=C(C#N)C2Cc1ccccc1 (configuration not stated)	none
Cc1[nH]c(C)c(S(=O)(=O)Nc2ccc(OC(F)(F)F)cc2)c1C(=O)N1CCCCC1	none (no result: L major viab)
CCOC(=O)N1CCC(NC(=O)c2cc(C(=O)NCC(OC)OC)ccc2CO)CC1	none
COc1ccccc1CNC(=O)C1CCN(S(=O)(=O)c2ccc3c(c2)OCCCO3)CC1	none
O=C(c1cc2cc(F)ccc2[nH]1)N1CCCC(Nc2ccc(F)cc2)C1 (configuration not stated)	none (no result: L major viab)
Cc1cc(C)c2nc(N(CCCN(C)C)C(=O)c3ccc4c(c3)CCCC4)sc2c1	T cruzi repl 58.5 (no result: L major viab, NALP1 yeast inh)
O=C(CN1CCN(Cc2ccccc2)CC1)NNC(=O)c1ccccc1	none (no result: PolyA inh, T cruzi repl, L major viab, NALP1 yeast inh, Calb FLC)
CCOC(=O)Cc1csc(NC(=O)c2cc(OC)cc(OC)c2)n1	none
CC(=O)Nc1ccc(OCC(O)Cn2ccnc2C)cc1 (configuration not stated)	none
COc1ccc(NC(=O)Nc2ccc3c(c2)CCC3)cc1OC	none
CCS(=O)(=O)N1Cc2ccccc2CC1C(=O)Nc1cccc(S(=O)(=O)N(C)C)c1 (configuration not stated)	none (no result: L major viab)
Cc1ccccc1CC1(CO)CCCN(Cc2nc(-c3cccs3)oc2C)C1 (configuration not stated)	L major viab 55
CCOC(=O)c1sc2nc(C)nc(NCCc3ccccn3)c2c1C	none
CCN1C(=O)/C(=C\C(=O)c2cccs2)c2cc(Br)ccc21	L major viab 100
Cc1cc(C)c(S(=O)(=O)c2ccc(Cl)cc2C)c(Cl)n1	T cruzi repl 56, L major viab 100
CC(C)N=c1scc(-c2cccs2)n1/N=C/c1ccc(O)c(O)c1O	none (no result: PolyA inh, T cruzi repl, Calb FLC)
CCCCCCSc1ccc([C@H]2N[C@@](CC(C)C)(C(=O)OC)[C@H]3C(=O)N(C)C(=O)[C@@H]23)cc1OC	none (no result: L major viab, NALP1 yeast inh)
C=CCSc1n[nH]c(-c2ccc(OCCCC)cc2)n1	Calb FLC inconclusive
Cc1ccc(O)c(NC(=O)c2cc(C)no2)c1	none (no result: L major viab)
Cc1noc2ncnc(Sc3c(Cl)cccc3Cl)c12	none
CC1CCCC(NC(=O)NC(=O)CCl)C1C (configuration not stated)	L major viab 99
O=C(O)Cn1nnnc1SCC(=O)Nc1ccc(OC(F)(F)F)cc1	none
Cc1ccc(C(c2c(C)n(C)n(-c3ccccc3)c2=O)c2c(C)n(C)n(-c3ccccc3)c2=O)s1	L major viab 93.6
CC(=O)N(Cc1ccco1)c1nc(C(=O)Nc2ccc(Cl)cc2)c(C)s1	none
O=C(CCN1CCN(c2ccccc2)CC1)c1ccc(Br)cc1	T cruzi repl 61.9 (no result: L major viab)
O=C(Nc1cccc([N+](=O)[O-])c1)Nc1ccc2c(c1)CCC2	T cruzi repl 57 (no result: L major viab)
CC(Nc1nc(N2CCCCC2)nc2ccccc12)c1ccccc1 (configuration not stated)	T cruzi repl 64, L major viab 100
CC(C)(C)NC(=O)CSc1nc2ccc(Nc3nc(N4CCOCC4)nc(N4CCOCC4)n3)cc2s1	T cruzi repl 57.9, L major viab 76.9
CN(Cc1ccno1)Cc1cn(Cc2ccccc2)nc1-c1ccc2c(c1)OCO2	NALP1 yeast inh 29.4
O=C(CC(SCc1ccco1)c1ccc(O)cc1)c1cccs1 (configuration not stated)	none
CCCC(O)(CCC)C(=O)NNc1ccc(C)cc1	Calb FLC 110.6 (no result: L major viab)
Cc1cc(-c2ccc(C)c(S(=O)(=O)Nc3cc(C)on3)c2)on1	none (no result: L major viab)
COc1ccc(NC(=S)N(CCc2nc3cc(C)c(C)cc3[nH]2)Cc2cccnc2)cc1	L major viab 90.4
CC(C)(C)N=C1NC(=NC(C)(C)C)c2ccccc21	L major viab 66
CCc1c(C#N)c(SCCC(=O)Nc2cccc(OC)c2)nc2c1C(=O)CC(C)(C)C2	none
Cc1cc(C)c(S(=O)(=O)c2cccc(C)c2C)c(=O)[nH]1	NALP1 yeast inh 33 (no result: L major viab)
CC1(CC(=O)N/N=C/c2cc(Br)c(O)cc2O)OCCO1	L major viab 91
CCOc1ccc(S(=O)(=O)N(CC)CC)cc1NS(=O)(=O)c1ccc(F)c(F)c1F	L major viab 60.0
O=C(/C=C/c1ccc(Cl)cc1Cl)c1nc2ccccc2[nH]1	L major viab 99
Cc1c(Cl)cccc1NC(=S)N1CCN(Cc2ccccc2)CC1	none

Source: PubChem BioAssay
